Calls of active or inactive are those of the source. No cut-off for these calls is given here.
How the values were obtained:
[1] = target: T1, Nuclear factor erythroid 2-related factor 2 (Mus musculus) (UniProt Q60795); assay: Activation of Nrf2/ARE in E15 stage mouse primary cortical neurons at 6.25 to 50 uM after 48 hrs by human placental alkaline phosphatase reporter gene assay; format: cell-based; details: Cerebral cortex neuron
T1 sequence (whole entry): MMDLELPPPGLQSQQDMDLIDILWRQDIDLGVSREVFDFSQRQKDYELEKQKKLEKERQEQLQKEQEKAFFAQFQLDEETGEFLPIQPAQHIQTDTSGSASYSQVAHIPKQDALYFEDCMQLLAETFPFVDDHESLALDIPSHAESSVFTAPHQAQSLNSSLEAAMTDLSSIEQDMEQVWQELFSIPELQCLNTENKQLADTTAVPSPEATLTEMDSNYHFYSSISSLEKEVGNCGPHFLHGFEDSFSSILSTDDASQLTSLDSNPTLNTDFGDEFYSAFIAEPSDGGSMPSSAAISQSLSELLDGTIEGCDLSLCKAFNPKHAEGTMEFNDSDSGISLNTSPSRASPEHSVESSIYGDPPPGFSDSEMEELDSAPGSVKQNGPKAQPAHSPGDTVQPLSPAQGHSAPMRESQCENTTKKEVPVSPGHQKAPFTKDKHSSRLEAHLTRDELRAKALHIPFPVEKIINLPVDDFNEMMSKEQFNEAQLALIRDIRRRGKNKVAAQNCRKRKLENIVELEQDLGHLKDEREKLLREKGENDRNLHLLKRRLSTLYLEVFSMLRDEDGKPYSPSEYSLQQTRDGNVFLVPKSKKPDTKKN
Procedure, shortened: (§1)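 Mixed cortical cultures (~40% astrocytes/60% neurons) from E15 ARE-hPAP reporter mice, hPAP driven by 51 bp rat NQO1 ARE promoter segment; 6 days in vitro, then compound in DMSO (0.1% final) for 48 h. Lysis in TMNC, endogenous phosphatase heat-inactivated in 200 mM DEA at 65 °C; CSPD chemiluminescence, hPAP-negative baseline subtracted; fold over vehicle, n = 5.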

[2] = target: T1, Nuclear factor erythroid 2-related factor 2 (Mus musculus); assay: Activation of Nrf2/ARE in E15 stage mouse primary cortical neurons after 48 hrs by human placental alkaline phosphatase reporter gene assay; format: cell-based; details: Cerebral cortex neuron; procedure, shortened: as §1
[3] = test system: Cerebral cortex neuron; assay: Neuroprotective activity against H2O2-induced oxidative stress in E15 stage mouse primary cortical neurons at 10 uM incubated for 48 hrs prior to H2O2-treatment measured after 24 hrs by TUNEL/DAPI staining-based microscopic analysis; format: functional, cell-based
Procedure, shortened: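 Cortical cultures pretreated 48 h with compound or vehicle, then 35 μM H2O2 for 24 h; fragmented DNA detected by TUNEL staining, nuclei counterstained with DAPI, imaged by photomicroscopy.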

[4] = test system: Cerebral cortex neuron; assay: Neuroprotective activity against H2O2-induced toxicity in E15 stage mouse primary cortical neurons at 10 uM incubated for 48 hrs prior to H2O2-treatment measured after 24 hrs by MTS assay; format: functional, cell-based
Procedure, shortened: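 Cortical cultures pretreated 48 h with compound or vehicle, then exposed to increasing H2O2 concentrations for 24 h; viability by soluble MTS assay. n = 4 compound, n = 8 vehicle; one-way ANOVA with Newman-Keuls.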

[5] = target: T1, Nuclear factor erythroid 2-related factor 2 (Mus musculus); assay: Induction of Nrf2/ARE-mediated GCLC gene expression in E15 stage mouse primary cortical neurons at 10 uM after 24 hrs by qPCR analysis; format: cell-based; details: Cerebral cortex neuron
Procedure, shortened: (§2)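 E15 ARE-hPAP mouse mixed cortical cultures treated 24 h with compound or vehicle; total RNA harvested for quantitative PCR, normalised to GAPDH, fold change vs vehicle; n = 8 treated, n = 4 vehicle.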

[6] = target: T1, Nuclear factor erythroid 2-related factor 2 (Mus musculus); assay: Induction of Nrf2/ARE-mediated NQO1 gene expression in E15 stage mouse primary cortical neurons at 10 uM after 24 hrs by qPCR analysis; format: cell-based; details: Cerebral cortex neuron; procedure, shortened: as §2
[7] = Cytotoxicity against E15 stage mouse primary cortical neurons at 50 uM by MTS assay; format: cell-based; details: cerebral cortex neuron
Procedure, shortened: (§3)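 Mixed cortical cultures from E15 ARE-hPAP mice, 6 days in vitro (5% O2), exposed 48 h to compound in DMSO (0.1% final). Viability read by soluble MTS assay, normalised to vehicle as percent; mean ± SEM, n = 5, one-way ANOVA with Newman-Keuls.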

[8] = Cytotoxicity against E15 stage mouse primary cortical neurons at 25 uM by MTS assay; format: cell-based; details: cerebral cortex neuron; procedure, shortened: as §3
[9] = target: T1, Nuclear factor erythroid 2-related factor 2 (Mus musculus); assay: Activation of Nrf2/ARE in E15 stage mouse primary cortical neurons at 50 uM after 48 hrs by human placental alkaline phosphatase reporter gene; format: cell-based; details: Cerebral cortex neuron; procedure, shortened: as §1
[10] = target: T1, Nuclear factor erythroid 2-related factor 2 (Mus musculus); assay: Activation of Nrf2/ARE in E15 stage mouse primary cortical neurons at 25 uM after 48 hrs by human placental alkaline phosphatase reporter gene assay relative to control; format: cell-based; details: Cerebral cortex neuron; procedure, shortened: as §1
[11] = test system: Cerebral cortex neuron; assay: Neuroprotective activity against H2O2-induced oxidative stress in E15 stage mouse primary cortical neurons at 20 uM incubated for 48 hrs prior to H2O2-treatment measured after 24 hrs by TUNEL/DAPI staining-based microscopic analysis; format: functional, cell-based
Procedure, shortened: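 Mixed cortical cultures (~40% astrocytes, 60% neurons) from E15 ARE-hPAP reporter mouse pups were pretreated with compound or vehicle for 48 h. They were then exposed to 35 μM H2O2 for a further 24 h. Fragmented DNA was stained by TUNEL and nuclei by DAPI, and both were imaged by photomicroscopy.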

[12] = test system: Cerebral cortex neuron; assay: Neuroprotective activity against H2O2-induced toxicity in E15 stage mouse primary cortical neurons at 20 uM incubated for 48 hrs prior to H2O2-treatment measured after 24 hrs by MTS assay; format: functional, cell-based
Procedure, shortened: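 Mixed cortical cultures (~40% astrocytes, 60% neurons) from E15 ARE-hPAP reporter mouse pups were pretreated with compound or vehicle for 48 h. They were then challenged with increasing H2O2 concentrations for 24 h. Viability was read by soluble MTS assay. Mean ± SEM, n = 4 compound, n = 8 vehicle. One-way ANOVA with Newman-Keuls.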

[13] = target: T1, Nuclear factor erythroid 2-related factor 2 (Mus musculus); assay: Induction of Nrf2/ARE-mediated GCLM gene expression in E15 stage mouse primary cortical neurons at 20 uM after 24 hrs by qPCR analysis; format: cell-based; details: Cerebral cortex neuron
Procedure, shortened: (§4)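 Mixed cortical cultures (~40% astrocytes, 60% neurons) from E15 ARE-hPAP reporter mouse pups, grown in Neurobasal/B27 medium at 37 °C under 5% O2, 5% CO2. Treated with compound or vehicle for 24 h. Total RNA used for quantitative PCR, normalised to GAPDH and expressed as fold change relative to vehicle. Mean ± SEM, n = 8 treated, n = 4 vehicle. One-way ANOVA with Newman-Keuls.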

[14] = target: T1, Nuclear factor erythroid 2-related factor 2 (Mus musculus); assay: Induction of Nrf2/ARE-mediated GCLC gene expression in E15 stage mouse primary cortical neurons at 20 uM after 24 hrs by qPCR analysis; format: cell-based; details: Cerebral cortex neuron; procedure, shortened: as §4
[15] = target: T1, Nuclear factor erythroid 2-related factor 2 (Mus musculus); assay: Induction of Nrf2/ARE-mediated NQO1 gene expression in E15 stage mouse primary cortical neurons at 20 uM after 24 hrs by qPCR analysis; format: cell-based; details: Cerebral cortex neuron; procedure, shortened: as §4

Compound	Activity [1]	Activity [2]	Activity [7]	also measured
CC(C)c1cc2c(c(O)c1O)[C@@]13CCCC(C)(C)[C@@H]1[C@H](OC3=O)[C@H]2O	Active	Dose-dependent effect	–	–
CC(C)c1cc2c(c(O)c1O)[C@@]1(C=O)CCCC(C)(C)[C@@H]1CC2 [CARNOSALDEHYDE]	–	Dose-dependent effect	Toxic	Activity [3]: Active; Activity [4]: Active; Activity [5]: Active; Activity [6]: Active; Activity [8]: Toxic; Activity [9]: inactive; fold change (FC) [10]: 50
COc1c(C(C)C)cc2c(c1O)[C@@]1(C(=O)O)CCCC(C)(C)[C@@H]1CC2	inactive	–	–	–
CC(C)c1cc2c(c(O)c1O)[C@@]13CCCC(C)(C)[C@@H]1C[C@@H]2OC3=O [CARNOSOL]	–	Dose-dependent effect	Toxic	Activity [11]: Active; Activity [12]: Active; Activity [13]: Active; Activity [14]: Active; Activity [15]: Active; Activity [9]: inactive; fold change (FC) [10]: 50
CC(C)c1cc2c(c(O)c1O)C1=C(CC2)C(C)(C)CCC1=O	Active	Dose-dependent effect	–	–
CC(C)c1cc2c(c(O)c1O)[C@@]1(C(=O)O)CCCC(C)(C)[C@@H]1CC2 [CARNOSIC ACID]	Active	Dose-dependent effect	Toxic	–
CC(C)(C)c1cc(O)ccc1O	Active	–	–	–
CC(C)c1cc2c(c(O)c1O)[C@@]13CCCC(C)(C)[C@@H]1[C@H](OC3=O)[C@@H]2O	Active	Dose-dependent effect	–	–

Reference: ChEMBL document CHEMBL2375217, “Structure activity relationship of phenolic diterpenes from Salvia officinalis as activators of the nuclear factor E2-related factor 2 pathway” (Bioorg Med Chem, 2013)
